Source: PubChem
beta cell repl: MIN6 beta-cell proliferation induction; MIN6 cells proliferation, ATPlite luminescence, 48 h; cells starved in 0.2% serum; 100% = growth in 10% serum; proliferation, % at 10 µM; 330,000 tested, 0.29% active; AID 2380;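 active = compounds whose signal lies at least 3.5 SD above the mean of all wells on their plate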;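 also: 0% = DMSO-treated cells in low-serum medium and 100% = 10% serum control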
IMP-1 inh: blocks Pseudomonas aeruginosa IMP-1 metallo-beta-lactamase; purified IMP-1, nitrocefin hydrolysis, epi-absorbance fluorescence; inhibition, % at 5.6 µM; 290,000 tested, 0.45% active; AID 1556;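 active = inhibition above the mean plus 3 SD of all compounds in the same screening run, cut at about 4.5% in these data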;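 also: 0% = IMP-1 with DMSO and 100% = DMSO wells lacking enzyme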
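Assay system: purified recombinant IMP-1 beta-lactamase. Input: IMP-1 0.2 nM before substrate addition. Buffer or medium: Zinc- and detergent-supplemented HEPES buffer, pH 7.1. Schedule: 25 °C, 15 min preincubation, 25 min reaction. Signal: Epi-absorbance fluorescence, 480 nm excitation, 530 nm emission. Evaluation: percent inhibition from optical density relative to buffer-blank wells.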
ATG4B inhibitor: ATG4B (human) cysteine protease inhibition | ATG4B cleavage of LC3-PLA2, NBD-HPC fluorescence, 1 h | inhibition, % at 8.33 µM | 340,000 tested, 0.51% active; in the data active = inhibition above about 40%
Target sequence (Q9Y4P1 whole entry, looked up): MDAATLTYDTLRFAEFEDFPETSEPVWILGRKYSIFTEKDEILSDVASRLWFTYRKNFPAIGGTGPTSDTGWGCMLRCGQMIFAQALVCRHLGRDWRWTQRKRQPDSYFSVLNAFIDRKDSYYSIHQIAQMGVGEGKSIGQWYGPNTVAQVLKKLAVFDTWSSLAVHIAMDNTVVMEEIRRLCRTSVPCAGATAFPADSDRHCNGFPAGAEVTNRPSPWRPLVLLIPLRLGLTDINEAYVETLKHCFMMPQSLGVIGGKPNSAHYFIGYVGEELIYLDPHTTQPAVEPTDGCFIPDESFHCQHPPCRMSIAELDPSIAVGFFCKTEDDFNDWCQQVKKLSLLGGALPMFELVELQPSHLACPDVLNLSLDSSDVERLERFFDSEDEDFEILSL
PvdQ acylase: P. aeruginosa PvdQ acylase inhibition; inhibition, % at 10 µM; 340,000 tested, 0.063% active; purified PvdQ acylase, fluorescence plate reader; in the data active = inhibition above about 30%, passing the limit was not always enough;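 also: 0% = vehicle neutral wells and 100% = reference inhibitor wells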
HKDC1 inhibitor: blocks human hexokinase HKDC1 activity; Q2TB90; 340,000 tested, 0.16% active; recombinant HKDC1, G6PDH/diaphorase resazurin coupled fluorescence; inhibition, % at 20 µM; AID 493160;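 active = inhibition above about 35% when tested at 20 µM, limit read from the data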;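 also: plate controls were DMSO wells with enzyme for no effect and DMSO wells lacking enzyme for full effect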
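Assay system: recombinant HKDC1 hexokinase; detection: coupled resazurin fluorescence, excitation 525 nm, emission 613 nm; benchmarks: DMSO-plus-enzyme-mix negative control, buffer-substituted positive control; compound dosing: single 20 µM dose; schedule: 90 min at room temperature in dark; also added: glucose plus 1 mM ATP as hexokinase substrates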
VIM-2 inhibitor: inhibitors of Pseudomonas aeruginosa VIM-2 metallo-beta-lactamase; purified VIM-2, nitrocefin hydrolysis, epi-absorbance fluorescence; 290,000 tested, 0.89% active; inhibition, % at 5.6 µM;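 active = inhibition above the mean of all tested compounds plus 3 SD, cutoff set per screening run, cut at about 7.5% in these data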;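 also: red hydrolysis product quenches plate fluorescence so inhibitors raise well fluorescence; 0% = enzyme with DMSO and 100% = DMSO without enzyme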
ATG4B conf: ATG4B (human) inhibition, single-dose confirmed | shares compounds with ATG4B inhibitor | inhibition, % at 8.33 µM | ATG4B protease fluorescent substrate cleavage assay | 320 tested, 92% active; in the data active = inhibition above about 39%
PLA2 counter: inhibits human PLA2, flagging false ATG4B inhibitors; shares compounds with ATG4B inhibitor; purified PLA2, NBD-C6-HPC fluorescence, 45 min; inhibition, % at 8.33 µM; 1,600 tested, 66% active; in the data active = inhibition above about 50%
Target sequence (P04054 whole entry, looked up): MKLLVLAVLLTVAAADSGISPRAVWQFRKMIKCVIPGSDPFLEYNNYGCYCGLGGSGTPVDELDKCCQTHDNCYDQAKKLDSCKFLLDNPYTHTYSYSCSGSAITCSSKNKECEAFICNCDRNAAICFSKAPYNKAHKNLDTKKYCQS
Numbers without * were called inactive; x = no result shown. Sampled rows, rich in hits. Any-hit rate of the full collection: about 2%.

SMILES	beta cell repl	IMP-1 inh	ATG4B inhibitor	PvdQ acylase	HKDC1 inhibitor	VIM-2 inhibitor	PLA2 counter	others
COc1ccc2[nH]c(C(=O)N(C)c3ccc(F)cc3F)cc2c1	2	0	-2	3	6	-2	x
O=C(Nc1ccc(Nc2ccccc2)cc1)c1ccc(Cl)c([N+](=O)[O-])c1	-5	0	5	6	3	-3	x
N=C1SC(c2ccccc2)C(=O)N1c1ncc(Cc2ccccc2Cl)s1 (stereo not drawn)	-4	-1	79*	-12	7	-6	80*
O=C1C2C3C=CC(C3)C2C(=O)N1/N=C/c1cn(Cc2ccc(F)cc2)c2ccccc12 (stereo not drawn)	-1	-4	48*	-2	3	-1	70*
O=C(c1cc(-c2ccccc2)on1)N1CCc2ccccc2C1	-3	-1	41*	-15	-5	-5	52*
CCC1(CC)Cc2ccccc2C(=C(C#N)C#N)N1	-1	-1	-8	-10	-4	-3	x
COc1ccc(-c2csc(NC(=O)c3ccc(C(C)(C)C)cc3)c2C(=O)O)cc1	-4	x	47*	x	12	x	53*
CCCCCCCCCCCCCCCCCCNc1ccn(C2OC(COP(=O)(O)OCC3OC(n4cc(F)c(=O)[nH]c4=O)CC3O)C(O)C2O)c(=O)n1 (stereo not drawn)	x	x	42*	-11	-8	x	41	ATG4B conf=52*
CCCCNC(=O)c1cn(C)c2ccc(S(=O)(=O)N3CC(C)CC(C)C3)cc2c1=O (stereo not drawn)	-5	-1	2	9	-4	-2	x
COc1ccc(N(C(=O)/C=C/c2ccccc2)C2=CC3CCC(C2)N3C)cc1 (stereo not drawn)	-3	-3	-3	11	0	-2	x
CCN1C(=O)[C@H]2[C@@H](c3ccc(-c4ccc(F)cc4)cc3)N3CCCC[C@@]3(C(=O)OC)[C@H]2C1=O	-7	x	-5	-15	1	x	x
CC(/C=C1\SC(=S)N(NS(=O)(=O)c2ccccc2)C1=O)=C\c1ccccc1	-6	-3	49*	1	8	-3	47	ATG4B conf=59*
O=C(COc1ccc2c(c1)OCO2)Nc1cccc(F)c1	-3	-3	-7	-1	-2	-4	x
Fc1ccc(-c2n[nH]c(=S)n2Cc2ccccc2)cc1	-1	-3	0	1	1	3	x
Cc1c(Cl)cccc1NC(=S)NCCC(c1ccccc1)c1ccccc1	-6	-2	91*	-15	0	-3	93*
COc1ccc(CNC(=O)C(c2ccc(C)o2)N(C(=O)c2csnn2)c2ccc(C(C)C)cc2)cc1 (stereo not drawn)	-7	-2	43*	-10	5	1	41
CCOC(=O)c1c(NC(=O)CSc2nnc(Cc3ccccc3)o2)sc(C(C)=O)c1C	-4	-4	1	27	1	-6	x
Cc1cccc(-n2c(CCc3ccccc3)nnc2SCC(=O)c2ccccc2)c1	-3	-2	72*	-12	7	-7	75*
Cc1nn(-c2ccccc2)cc1C(c1c(N)[nH]c(=S)[nH]c1=O)c1c(N)[nH]c(=S)[nH]c1=O	1	-2	46*	-12	-7	-3	-22
O=C(c1ccc(Cl)cc1)c1ccc(CN2C(=O)c3ccccc3C2=O)o1	-2	0	-4	-11	7	1	x
CCOc1ccc(NC(=O)c2cc3c(C)nc4ccccc4c3o2)cc1	-2	-2	-3	2	0	-3	x
Cc1ccccc1CS(=O)(=O)Cc1ccc(C(=O)NC2CCCCC2)o1	-1	0	-3	1	-6	0	x
O=C(O)c1ccccc1NS(=O)(=O)c1ccc(NNC(=S)Nc2ccc(OC(F)F)cc2)c([N+](=O)[O-])c1	x	-2	51*	9	-9	-4	64*
CC1(c2ccc(NC(=O)c3ccccc3F)cc2)CC1(Cl)Cl (stereo not drawn)	-3	-3	57*	-6	1	-2	67*
O=C(CSc1nnc(NC(=O)c2c(F)cccc2F)s1)NCc1ccco1	-4	x	-4	-17	1	x	x
SMILES	beta cell repl	IMP-1 inh	ATG4B inhibitor	PvdQ acylase	HKDC1 inhibitor	VIM-2 inhibitor	PLA2 counter	others
O=C(Nc1nc(-c2ccc(Cl)cc2)cs1)NC1CCCCC1	0	-2	64*	-3	2	-1	73*
CSc1n[nH]c2nc3c(c(=O)n12)C1(CCCCC1)Cc1ccccc1-3	-5	-1	42*	-11	3	-2	33	ATG4B conf=46*
O=C(CSc1ccccc1C(=O)O)c1ccc(Cl)cc1	0	0	-3	-2	-2	1	x
Nc1ccc2ccc(O)cc2c1	x	x	-11	7	15	x	x
CCN(Cc1ccc2c(c1)OCCO2)C(=O)CSc1nc(C)nc2sc(C)c(C)c12	-5	x	47*	-7	4	x	68*
FC(F)Sc1ccc(NC(=S)NCc2ccccc2)cc1	-6	-1	44*	-16	1	-2	60*
O=C(CNC(=O)c1ccccc1)OCc1cc(=O)n2cc(Br)ccc2n1	-4	2	9	3	-3	0	x
COc1ccc(C(CC(=O)NCc2ccccc2)C(C)C)cc1 (stereo not drawn)	-2	-2	46*	-12	0	-3	44	ATG4B conf=59*
CC1CCN(C(=O)C2(NC(=O)Nc3cccc(F)c3)CCCCC2)CC1	0	-1	1	-13	2	-3	x
NC(=O)C1CCCc2c1n(Cc1ccccc1)c1ccccc21 (stereo not drawn)	-1	-3	84*	-12	4	-3	88*
CCOC(=O)Cn1cc(/C=N/N2C(=O)C3C4C=CC(C4)C3C2=O)c2ccccc21 (stereo not drawn)	-1	-2	-8	7	-5	-3	x
Cc1cc(C)cc(N2C(=O)CN(Cc3ccccc3)C2=S)c1	-7	-2	70*	-9	2	-1	75*
O=C(Nc1cccc(Cl)c1N1CCCC1)c1ccco1	0	-1	63*	-12	2	0	68*
CCN(CC)c1ccc(-c2nnc(SCC(=O)N(CCOC)c3c(N)n(CC(C)C)c(=O)[nH]c3=O)o2)cc1	0	x	-9	-10	-4	x	x
Cc1cccc(C)c1N1CCN(S(=O)(=O)c2ccc(F)cc2)CC1	-2	-4	51*	-10	3	-5	62*
COc1ccccc1-n1cnc2c(c1=O)c1nc3ccccc3nc1n2-c1ccc(C)c(C)c1	x	-3	44*	1	12	-4	4
CCC(C)[C@H](NC(=O)NCc1ccc(S(N)(=O)=O)cc1)C(=O)OC (stereo partly drawn)	1	-2	-5	-8	-8	0	x
